For orientation: half-life means how long it takes for the measured level to halve. A low value points to fast loss. A word on the AUC(0-inf): it is the area under the concentration-time curve extrapolated to infinity. Higher therefore signals high exposure. By AUC(0-t) is commonly meant exposure summed from dosing to a finite time, without extrapolation to infinity. The low end stands for less exposure, the high end for more exposure. In general, Tmax refers to the time from dosing to the highest level.

Data on three molecules can be found in publication PMC7004511 (Cancer Science, 2020).

Molecules are shown by their SMILES. “Also recorded” adds a separate entry of the source. Where two headings read alike, the source gives them in different places.

The nature of one data set: Phase I dose escalation. It is filed as in vivo, human.
Data set [1] in a line: Pharmacokinetics of gefitinib in plasma. It is filed as in vivo, human.
A short description of data set [2]: Pharmacokinetics of vorinostat in serum. Conditions: for AUC(0-t): AUC last. It is filed as in vivo, human. The essentials: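 Patients with EGFR-mutated (exon 19 deletion or L858R) NSCLC carrying the BIM deletion polymorphism received oral vorinostat once daily on days 1-7 (200, 300 or 400 mg) with oral gefitinib 250 mg once daily, in 14-day cycles. Vorinostat was quantified in serum. Tmax is given as a median, and t1/2 and Cmax as mean ± SD per dose level.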

Data set [3] has as its system acetylated histone H3 (Lys27). Put plainly: Pharmacodynamics: western blotting of PBMC protein, acetylated histone H3. It is filed as in vivo, human.
Data set [4] concerns proapoptotic BIM protein (BIMEL). Put plainly: Pharmacodynamics: western blotting of PBMC protein, BIMEL. It is filed as in vivo, human. (In general: A western blot detects proteins with antibodies after separation by electrophoresis.)
In data set [5] the test system is T790M‐positive EGFR‐mutated NSCLC cells. The settings on record: in vitro; cited from earlier work.
In data set [6] the test system is BIM deletion polymorphism‐positive EGFR‐mutated NSCLC cell lines (PC‐3). Conditions: cited from earlier work.
The conditions of data set [7]: biweekly, plus erlotinib 150 mg daily or gefitinib 250 mg daily; cited from earlier work.
The mark [8] stands for this setting: human, po, 200 mg, mean (SD), vorinostat Level 1 (200 mg) oral, n=3.
The mark [9] stands for this setting: human, po, 200 mg, median (range), vorinostat Level 1 (200 mg) oral, n=3.
Where [10] appears, read: 4 h after dose on day 2 of cycle 1, all levels.

As for `COc1cc2ncnc(Nc3ccc(F)c(Cl)c3)c2cc1OCCCN1CCOCC1` [Gefitinib], in “Phase I dose escalation” (daily, with vorinostat 400 mg/day biweekly), the “Recommended phase II dose (RP2D) of gefitinib” value is reported as 250 mg. Further, the “Median T max of gefitinib” value in data set [1] (gefitinib 250 mg, vorinostat 200 mg group) came out at 4 h.
For `O=C(CCCCCCC(=O)Nc1ccccc1)NO` [Vorinostat, suberoylanilide hydroxamic acid], the “Recommended phase II dose (RP2D) of vorinostat” value in the data set “Phase I dose escalation” (biweekly, combined with gefitinib 250 mg daily) came out at 400 mg/day; in the data set “Phase I dose escalation” (combined with gefitinib), 400 mg. Moreover, the half-life in data set [2] (human, po, 200 mg) was 3.6 h; in data set [2] (human, po, 400 mg), 2.1 h. For the same molecule, the AUC(0-inf) was 2.43 µM·h in data set [2] (setting [8]) and 2.83 µM·h in data set [2] (setting [9]). Further, the figures for the exposure AUC(0-t) in data set [2] (setting [8]) and in data set [2] (setting [9]) were 2.34 µM·h and 2.72 µM·h, respectively. The Cmax in data set [2] (human, po, 200 mg, C max, mean (SD), vorinostat Level 1 (200 mg) oral, n=3) is 602 nM; in data set [2] (read-out: C max, median (range), vorinostat Level 1 (200 mg) oral, n=3), 615 nM; in data set [2] (read-out: C max, median (range), vorinostat Level 3 (400 mg) oral, n=6) it was 944 nM. Also, the Tmax in data set [2] (human, po, 300 mg) stood at 3.3 h; in data set [2] (human, po, 400 mg), 3.5 h. For the same molecule, the “T max, median (range)” value in data set [2] (vorinostat Level 1 (200 mg) oral, n=3) is reported as 2.0 (1.1‐4.0) h; in data set [2] (vorinostat Level 3 (400 mg) oral, n=6), 4.0 (0.9‐4.1) h. The “Effect of vorinostat on the pharmacokinetics of gefitinib” value in data set [1] (vorinostat 200, 300, 400 mg groups compared) was “unlikely to affect the pharmacokinetics of gefitinib; also recorded: did not affect the dynamics of gefitinib”. Also, the “Patients with increased acetylated histone H3 protein expression” value in data set [3] (setting [10]) was 10/11; in data set [3] (all levels) it was 91%; in data set [3] (level 1 (200 mg)), 3/3; in data set [3] (level 2 (300 mg)) it was 3/3; in data set [3] (level 3 (400 mg)), 4/5. Also, the “Patients with increased proapoptotic BIM protein (BIMEL) expression” value in data set [4] (setting [10]) is 5/11; in data set [4] (4 h after dose on day 2 of cycle 1, all levels, listed as vorinostat), “five of 11”; in data set [4] (all levels) it was 45.5%; in data set [4] (level 1 (200 mg)), 1/3; in data set [4] (level 2 (300 mg)), 3/3; in data set [4] (level 3 (400 mg)), 1/5. Besides, the “Sensitization of cells to gefitinib” value in data set [5] is reported as “did not sensitize T790M‐positive EGFR‐mutated NSCLC cells to gefitinib”. For the same molecule, the “Resensitization of cells to EGFR-TKI by addition of vorinostat” value in data set [6] is given as “could resensitize these cells to EGFR‐TKI”. Also, the “Recommended dose of vorinostat” value in data set [7] is recorded as 400 mg/day.
As to `C=CC(=O)Nc1cc(Nc2nccc(-c3cn(C)c4ccccc34)n2)c(OC)cc1N(C)CCN(C)C` [osimertinib], the “Sensitivity to osimertinib-induced apoptosis” value in data set [6] is given as “resistant to osimertinib‐induced apoptosis”.
